Measured values published in ChEMBL document CHEMBL1126701, “New mechanism-based inactivators of trypsin-like proteinases. Selective inactivation of urokinase by functionalized cyclopeptides incorporating a sulfoniomethyl-substituted m-aminobenzoic acid residue” (J Med Chem, 1993).
Active and inactive are the calls of the source. The rule behind the calls is not given here.

Tests used:
[1] = molecular target: Plasminogen (Homo sapiens) (UniProt P00747); test: Ratio of inactivation to apparent binding constant against plasmin;NI=no inhibition
Procedure, shortened: (§1)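 Plasmin (1 μM; 0.7 μM in one series) preincubated with inhibitor 34-560 μM at pH 7.5, 25 °C. Aliquots assayed for residual activity on S-2251. kobs from semilog plots; kinact/KI from Kitz-Wilson analysis or as kobs/[I].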

[2] = molecular target: Prothrombin (Homo sapiens) (UniProt P00734); test: Ratio of inactivation to apparent binding constant against thrombin;NI=no inhibition
Procedure, shortened: (§2)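 Thrombin (0.1 μM) preincubated with 300 μM inhibitor at pH 7.5, 25 °C. Timed aliquots assayed for residual activity with S-2238. Pseudo-first-order kobs from semilog plot of remaining activity vs time.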

[3] = molecular target: T1, Serine protease 1 (Bos taurus) (UniProt P00760); test: Ratio of inactivation to apparent binding constant against bovine trypsin
T1 sequence (whole entry): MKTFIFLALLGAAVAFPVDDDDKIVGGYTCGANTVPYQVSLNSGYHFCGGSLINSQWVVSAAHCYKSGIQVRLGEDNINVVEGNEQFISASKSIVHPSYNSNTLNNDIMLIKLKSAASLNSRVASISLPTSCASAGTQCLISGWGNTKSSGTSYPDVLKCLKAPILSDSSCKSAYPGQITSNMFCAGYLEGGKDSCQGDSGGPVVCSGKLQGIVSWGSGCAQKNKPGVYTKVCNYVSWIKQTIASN
Procedure, shortened: (§3)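 Pseudo-first-order inactivation at pH 7.5, 25 °C, inhibitor in excess. Two methods. Preincubation: aliquots taken over time and assayed for residual activity, kobs from semilog plots. Progress curve: continuous A405 with chromogenic substrate present, vs blank with inhibitor and substrate (trypsin 0.5 μM, BAPNA 0.3 mM, 1.5% DMSO; urokinase 31 nM, S-2444). KI and kinact from double-reciprocal (Wilkinson) fits.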

[4] = molecular target: T2, Urokinase-type plasminogen activator (Homo sapiens, UniProt P00749); test: Apparent binding constant against Human urokinase; procedure, shortened: as §3
[5] = molecular target: T2, Urokinase-type plasminogen activator; test: Inactivation constant determined against urokinase; procedure, shortened: as §3
[6] = molecular target: T2, Urokinase-type plasminogen activator; test: Ratio of inactivation to apparent binding constant against human urokinase; procedure, shortened: as §3
[7] = molecular target: Tissue-type plasminogen activator (Homo sapiens) (UniProt P00750); test: Ratio of inactivation to apparent binding constant against tissue plasminogen activator (t-PA);NI=no inhibition
Procedure, shortened: (§4)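 t-PA (0.75 μM) preincubated with inhibitor 0.37-1 mM at pH 7.5, 25 °C. Aliquots assayed periodically for remaining amidolytic activity with p-nitroanilide substrate. kobs from semilogarithmic plots.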

[8] = molecular target: T1, Serine protease 1 (Bos taurus); test: Ratio of inactivation to apparent binding constant against bovine trypsin;NI=no inhibition
[9] = molecular target: T2, Urokinase-type plasminogen activator; test: Ratio of inactivation to apparent binding constant against human urokinase; NI=no inhibition
[10] = molecular target: T1, Serine protease 1 (Bos taurus); test: Inactivation constant determined against bovine trypsin; procedure, shortened: as §3
[11] = molecular target: T3, Serine protease 1 (Bos taurus, UniProt P00760); test: Apparent binding constant against bovine trypsin; procedure, shortened: as §3
T3 sequence (P00760 whole entry): T1 sequence (whole entry)

[12] = molecular target: Prothrombin (Homo sapiens) (UniProt P00734); test: Ratio of inactivation to apparent binding constant against thrombin; procedure, shortened: as §2
[13] = molecular target: Tissue-type plasminogen activator (Homo sapiens) (UniProt P00750); test: Ratio of inactivation to apparent binding constant against tissue plasminogen activator (t-PA); procedure, shortened: as §4
[14] = molecular target: Plasminogen (Homo sapiens) (UniProt P00747); test: Ratio of inactivation to apparent binding constant against plasmin; procedure, shortened: as §1
[15] = molecular target: Trypsin (Sus scrofa) (UniProt P00761); test: Inactivation constant determined against porcine trypsin
[16] = molecular target: Trypsin (Sus scrofa) (UniProt P00761); test: Ratio of inactivation to apparent binding constant against porcine trypsin
[17] = molecular target: T1, Serine protease 1 (Bos taurus)
[18] = molecular target: T2, Urokinase-type plasminogen activator
[19] = molecular target: T1, Serine protease 1 (Bos taurus); test: Ratio of inactivation to apparent binding constant against bovine trypsin (obtained as k obs/[I] at low inhibitor concentration)
Procedure, shortened: (§5)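 For weak inactivation, kinact/KI taken as kobs/[I] at low inhibitor concentration. Preincubation at pH 7.5, 25 °C: trypsin 4.5 μM or urokinase 55 μM with excess inhibitor. Aliquots diluted (or filtered at 4 °C) and assayed for residual activity on BAPNA or S-2444. kobs by least squares of semilog remaining activity vs time.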

[20] = molecular target: T2, Urokinase-type plasminogen activator; test: Ratio of inactivation to apparent binding constant against human urokinase (obtained as k obs/[I] at low inhibitor concentration); procedure, shortened: as §5

Plasminogen (Homo sapiens), sequence (P00747 97-580 limits assumed): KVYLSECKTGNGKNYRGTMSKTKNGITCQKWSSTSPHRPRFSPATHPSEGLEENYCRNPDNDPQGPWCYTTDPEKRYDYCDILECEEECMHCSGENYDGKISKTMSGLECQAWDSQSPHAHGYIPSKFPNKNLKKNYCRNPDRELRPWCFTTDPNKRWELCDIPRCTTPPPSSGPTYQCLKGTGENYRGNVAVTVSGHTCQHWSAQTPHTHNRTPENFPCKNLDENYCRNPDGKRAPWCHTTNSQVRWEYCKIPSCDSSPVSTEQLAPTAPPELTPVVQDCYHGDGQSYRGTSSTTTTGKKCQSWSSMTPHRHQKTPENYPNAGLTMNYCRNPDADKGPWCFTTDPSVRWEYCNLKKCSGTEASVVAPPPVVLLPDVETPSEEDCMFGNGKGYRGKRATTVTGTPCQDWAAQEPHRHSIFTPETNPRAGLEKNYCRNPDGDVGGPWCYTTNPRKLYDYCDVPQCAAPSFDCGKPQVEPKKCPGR
Plasminogen (Homo sapiens), sequence (P00747 581-810 limits assumed): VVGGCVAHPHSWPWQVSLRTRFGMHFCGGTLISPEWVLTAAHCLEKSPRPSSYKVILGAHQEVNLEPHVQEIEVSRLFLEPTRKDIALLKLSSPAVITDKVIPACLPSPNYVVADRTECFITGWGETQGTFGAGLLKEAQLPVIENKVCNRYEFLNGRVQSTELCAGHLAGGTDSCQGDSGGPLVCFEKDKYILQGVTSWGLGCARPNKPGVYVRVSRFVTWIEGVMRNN
Tissue-type plasminogen activator (Homo sapiens), sequence (P00750 36-562 limits assumed): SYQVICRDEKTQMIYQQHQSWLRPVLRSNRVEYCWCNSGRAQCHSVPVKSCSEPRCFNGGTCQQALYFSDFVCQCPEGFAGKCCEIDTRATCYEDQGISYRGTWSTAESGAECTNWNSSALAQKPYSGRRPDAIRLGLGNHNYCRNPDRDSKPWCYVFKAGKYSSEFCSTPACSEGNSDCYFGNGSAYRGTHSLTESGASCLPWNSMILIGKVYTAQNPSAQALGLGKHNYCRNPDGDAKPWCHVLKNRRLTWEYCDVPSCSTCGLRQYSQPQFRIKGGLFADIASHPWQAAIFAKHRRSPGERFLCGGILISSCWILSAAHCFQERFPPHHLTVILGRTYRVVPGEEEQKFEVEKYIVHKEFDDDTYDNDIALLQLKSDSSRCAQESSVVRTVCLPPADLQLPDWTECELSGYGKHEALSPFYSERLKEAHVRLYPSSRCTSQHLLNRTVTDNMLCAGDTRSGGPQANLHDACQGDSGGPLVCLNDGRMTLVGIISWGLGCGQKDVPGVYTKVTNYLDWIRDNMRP
Trypsin (Sus scrofa), sequence (P00761 whole entry, looked up): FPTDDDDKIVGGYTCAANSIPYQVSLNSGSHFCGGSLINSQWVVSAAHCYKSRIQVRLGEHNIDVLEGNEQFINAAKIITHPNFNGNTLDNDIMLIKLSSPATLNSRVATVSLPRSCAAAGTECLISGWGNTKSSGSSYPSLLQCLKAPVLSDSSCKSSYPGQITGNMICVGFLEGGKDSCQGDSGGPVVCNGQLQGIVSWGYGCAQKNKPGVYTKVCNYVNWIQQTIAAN

For C[S+](C)Cc1ccc2cc1C(=O)NCC(=O)NC(CCCN=C(N)N)C(=O)N2 (stereo unspecified), the Ratio [1] was “inactive”, the Ratio [2] was “inactive” and the Ratio [3] was 1 M⁻¹ s⁻¹. The Ki [4] was 41 µM, the K inact [5] was 0.014 s⁻¹ and the Ratio [6] was 341 M⁻¹ s⁻¹. For the same compound, the Ratio [7] was “inactive”.

NCCCCC1NC(=O)CNC(=O)c2cc(CBr)ccc2NC1=O (stereo unspecified) was tested, and the Ratio [1] was “inactive”, the Ratio [2] was “inactive” and the Ratio [8] was “inactive”. For the same compound, the Ratio [9] was “inactive” and the Ratio [7] was “inactive”.

In the case of NCCCCC1NC(=O)CNC(=O)c2cc(ccc2CBr)NC1=O (stereo unspecified), the Ratio [1] is reported as “inactive”, the Ratio [2] is reported as “inactive” and the K inact [10] is reported as 0.02 s⁻¹. For the same compound, the Ratio [3] was 250 M⁻¹ s⁻¹, the Ki [11] was 80 µM and the Ratio [7] was “inactive”.

For C[S+](Cc1ccc2c(c1)C(=O)NCC(=O)NC(CCCCN)C(=O)N2)c1ccccc1 (stereo unspecified), the Ratio [1] was “inactive”, the Ratio [2] was “inactive” and the Ratio [8] was “inactive”. For the same compound, the Ratio [6] was 25 M⁻¹ s⁻¹ and the Ratio [7] was “inactive”.

N=C(N)NCCCC1NC(=O)CNC(=O)c2cc(CBr)ccc2NC1=O (stereo unspecified) was tested, and the Ratio [12] was “No inactivation”, the Ratio [8] was 5 M⁻¹ s⁻¹ and the Ratio [9] was 14 M⁻¹ s⁻¹. The Ratio [13] was “No inactivation” and the Ratio [14] was “No inactivation”.

For N=C(N)NCCCC1NC(=O)CNC(=O)c2cc(ccc2CBr)NC1=O (stereo unspecified), the Ratio [2] was “inactive”, the K inact [10] was 0.031 s⁻¹ and the Ratio [3] was 560 M⁻¹ s⁻¹. It also gave a Ki [11] of 55 µM, a Ki [4] of 92 µM and a K inact [5] of 0.017 s⁻¹. The Ratio [6] was 185 M⁻¹ s⁻¹, the Ratio [7] was “inactive” and the Ratio [14] was 2 M⁻¹ s⁻¹. For the same compound, the K inact [15] was 0.041 s⁻¹ and the Ratio [16] was 2050 M⁻¹ s⁻¹.

In the case of C[S+](Cc1ccc2cc1C(=O)NCC(=O)NC(CCCN=C(N)N)C(=O)N2)c1ccccc1 (stereo unspecified), the Ratio [2] is reported as 12 M⁻¹ s⁻¹, the Ratio [3] is reported as 916 M⁻¹ s⁻¹ and the Ki [11] is reported as 12 µM. The Ki [4] was 9 µM, the Ratio [6] was 2330 M⁻¹ s⁻¹ and the Ratio [7] was 1 M⁻¹ s⁻¹. The Ratio [14] was 40 M⁻¹ s⁻¹, the kinact [17] was 0.011 s⁻¹ and the kinact [18] was 0.021 s⁻¹.

With C[S+](Cc1ccc2cc1C(=O)NCC(=O)NC(CCCCN)C(=O)N2)c1ccccc1 (stereo unspecified) the Ratio [2] was “inactive”, the K inact [10] was 0.0075 s⁻¹ and the Ratio [3] was 860 M⁻¹ s⁻¹. The Ki [11] was 8.7 µM, the Ki [4] was 500 µM and the K inact [5] was 0.077 s⁻¹. The Ratio [6] was 154 M⁻¹ s⁻¹, the Ratio [7] was “inactive” and the Ratio [14] was 75 M⁻¹ s⁻¹.

In the case of C[S+](C)Cc1ccc2cc1C(=O)NCC(=O)NC(CCCCN)C(=O)N2 (stereo unspecified), the Ratio [1] is reported as “inactive”, the Ratio [2] is reported as “inactive” and the Ratio [8] is reported as “inactive”. For the same compound, the Ratio [7] was “inactive”.

C[S+](Cc1ccc2c(c1)C(=O)NCC(=O)NC(CCCN=C(N)N)C(=O)N2)c1ccccc1 (stereo unspecified) was tested, and the Ratio [1] was “inactive”, the Ratio [2] was “inactive” and the Ratio [19] was 50 M⁻¹ s⁻¹. For the same compound, the Ratio [20] was 14 M⁻¹ s⁻¹ and the Ratio [7] was “inactive”.
